Reference: ChEMBL document CHEMBL4138248, “Discovery of naphtho[1,2-d]oxazole derivatives as potential anti-HCV agents through inducing heme oxygenase-1 expression” (Eur J Med Chem, 2018)
Calls of active or inactive are those of the source. The rule behind the calls is not given here.

Columns and labels:
[1] = Cytotoxicity against human Ava5 cells assessed as cell viability at 200 uM after 72 hrs by XTT assay relative to control; assay type: cell-based; settings: read-out: Activity
How it was run: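 XTT viability assay run alongside the antiviral assays. Ava5 cells were plated at 5×10^3 per well and exposed to 20 or 200 μM for 72 h at 37 °C in humidified 5% CO₂. Viability is expressed as % of untreated cells.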

[2] = test system: Hepatitis C virus; assay: (§1) Antiviral activity against HCV infected in human Ava5 cells assessed as inhibition of viral RNA replication after 3 days by RT-qPCR method; assay type: functional, organism-based, Hepacivirus hominis; settings: Ava5, 72 h
How it was run: (§2)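 Ava5 cells (Huh-7 hepatoma cells carrying an HCV replicon, grown in DMEM/10% FBS with 1 mg·mL⁻¹ G418) were treated for 3 days with a range of concentrations. HCV RNA was measured by RT-qPCR and normalized to cellular gapdh mRNA. Values are mean ± SD of three independent experiments, each in triplicate.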

[3] = Cytotoxicity against human Ava5 cells assessed as decrease in cell viability after 72 hrs by XTT assay; assay type: cell-based
How it was run: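 XTT assay on […] Ava5 cells at 5×10^3 per well with serial dilutions for 72 h at 37 °C in 5% CO₂. CC50 is the concentration giving 50% growth inhibition.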

[4] = test system: Hepatitis C virus; assay: Potency index, ratio of ribavirin IC50 to test compound IC50 for HCV; assay type: functional, Hepacivirus hominis
[5] = test system: Hepatitis C virus; assay: as §1; assay type: functional, organism-based, Hepacivirus hominis; how it was run: as §2
[6] = species on record: Homo sapiens; assay: Upregulation of HO-1 protein expression in human Ava5 cells after 3 days by Western blot method; assay type: functional, cell-based
How it was run: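 Ava5 cells were treated for 3 days at the indicated concentrations. Lysates (10 µg protein, 10% SDS-PAGE, PVDF) were probed with anti-HO-1 and anti-GAPDH.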

[7] = test system: Hepatitis C virus; assay: Antiviral activity against HCV infected in human Ava5 cells assessed as inhibition of viral RNA replication at 1 uM after 3 days in presence of HO-1 inhibitor SnPP by RT-qPCR method; assay type: functional, organism-based; settings: Hepacivirus hominis
How it was run: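 Ava5 cells were co-incubated for 3 days with test compound at 1 μM plus the HO-1 inhibitor SnPP (tin protoporphyrin IX) at 0–5 μM. Lysates went to western blot for NS5B and GAPDH. RNA went to RT-qPCR normalized to gapdh mRNA. Mean ± SD of three independent experiments.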

[8] = species on record: Homo sapiens; assay: Effect on Nrf2 protein expression in human Ava5 cells at 0.5 to 1 uM after 3 days by Western blot method; assay type: functional, cell-based
How it was run: (§3)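 Ava5 cells were treated for 3 days at the indicated concentrations. Whole-cell lysates were immunoblotted with anti-Nrf2, anti-Keap-1, anti-bach1 and anti-GAPDH.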

[9] = species on record: Homo sapiens; assay: Effect on Keap-1 protein expression in human Ava5 cells at 0.5 to 1 uM after 3 days by Western blot method; assay type: functional, cell-based; how it was run: as §3
[10] = target: T1, Nuclear factor erythroid 2-related factor 2 (Homo sapiens) (UniProt Q16236); assay: Induction of Nrf2-mediated ARE transactivation in human Ava5 cells transfected with p2xARE-Luc after 3 days; assay type: cell-based
T1 sequence (whole entry): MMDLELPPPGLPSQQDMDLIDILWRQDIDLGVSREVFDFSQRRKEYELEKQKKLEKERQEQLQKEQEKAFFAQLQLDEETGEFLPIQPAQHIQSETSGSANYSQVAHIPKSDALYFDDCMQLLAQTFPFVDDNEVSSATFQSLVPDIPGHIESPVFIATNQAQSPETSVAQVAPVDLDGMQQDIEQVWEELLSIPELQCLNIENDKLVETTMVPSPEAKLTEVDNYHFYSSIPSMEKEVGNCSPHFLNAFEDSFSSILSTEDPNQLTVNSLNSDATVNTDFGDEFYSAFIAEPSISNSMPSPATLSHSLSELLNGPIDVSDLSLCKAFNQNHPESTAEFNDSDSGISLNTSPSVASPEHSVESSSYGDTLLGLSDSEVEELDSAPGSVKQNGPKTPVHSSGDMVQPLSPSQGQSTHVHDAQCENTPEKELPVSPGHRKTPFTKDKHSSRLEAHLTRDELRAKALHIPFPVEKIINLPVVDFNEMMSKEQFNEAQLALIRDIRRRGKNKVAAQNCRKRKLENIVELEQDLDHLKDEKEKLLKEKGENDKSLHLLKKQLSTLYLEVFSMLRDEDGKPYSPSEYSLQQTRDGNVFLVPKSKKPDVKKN
How it was run: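 Ava5 cells were transfected with the p2xARE-Luc reporter (ARE-driven firefly luciferase), treated for 3 days, and luciferase was measured in lysates. Normalization was to co-transfected pCMV-SEAP. Mean ± SD of three independent experiments.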

[11] = target: T2, Heme oxygenase 1 (Homo sapiens) (UniProt P09601); assay: Induction of HO-1-mediated IFN-alpha-2 mRNA expression in human Ava5 cells after 3 days by RT-qPCR method; assay type: cell-based
T2 sequence (whole entry): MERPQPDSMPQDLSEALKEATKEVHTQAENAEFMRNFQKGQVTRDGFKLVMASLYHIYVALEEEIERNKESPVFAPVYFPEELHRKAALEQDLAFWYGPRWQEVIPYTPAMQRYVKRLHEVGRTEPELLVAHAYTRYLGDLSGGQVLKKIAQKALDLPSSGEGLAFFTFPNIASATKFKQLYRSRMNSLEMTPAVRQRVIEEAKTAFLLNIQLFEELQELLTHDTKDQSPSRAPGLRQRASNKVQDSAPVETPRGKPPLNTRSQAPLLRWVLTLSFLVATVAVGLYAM
How it was run: (§4)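 Ava5 cells were treated for 3 days at the indicated concentrations. Target mRNAs were measured by RT-qPCR with specific primers and normalized to endogenous gapdh. Results are relative to DMSO-treated cells.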

[12] = target: T2, Heme oxygenase 1 (Homo sapiens); assay: Induction of HO-1-mediated IFN-alpha-5 mRNA expression in human Ava5 cells after 3 days by RT-qPCR method; assay type: cell-based; how it was run: as §4
[13] = target: T2, Heme oxygenase 1 (Homo sapiens); assay: Induction of HO-1-mediated IFN-alpha-17 mRNA expression in human Ava5 cells after 3 days by RT-qPCR method; assay type: cell-based; how it was run: as §4
[14] = target: T2, Heme oxygenase 1 (Homo sapiens); assay: Induction of HO-1-mediated OAS3 mRNA expression in human Ava5 cells after 3 days by RT-qPCR method; assay type: cell-based; how it was run: as §4

COc1ccc(Nc2cc3oc(-c4ccco4)nc3c3ccccc23)cc1
viability at 72 h, 200 µM [1]: 32.3% | IC50 [2]: 630 nM | CC50 at 72 h [3]: 144000 nM | Ratio IC50 [4]: 21 | IC50 ([5]; Ava5, 72 h): 820 nM | inhibition ([5]; Hepacivirus hominis): Dose-dependent effect | Activity [6]: Dose-dependent effect | inhibition [7]: inactive | Activity [8]: inactive | Activity [9]: inactive | Activity [10]: Dose-dependent effect | Activity [11]: Dose-dependent effect | Activity [12]: Dose-dependent effect | Activity [13]: Dose-dependent effect | Activity [14]: Dose-dependent effect
